Calls of active or inactive are those of the source.
What was measured:
[1] = target: Transient receptor potential cation channel subfamily A member 1 (Homo sapiens, UniProt O75762); assay: Antagonist activity at human TRPA1 expressed in CHO-TREX cells assessed as inhibition of cinnamaldehyde-induced calcium flux incubated 10 mins prior to cinnamaldehyde addition by FLIPR assay relative to control; assay type: cell-based
Summary of the method: (§1)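 TRPA1-expressing CHO-TREX cells, channel expression induced with tetracycline (0.5 µg/mL human, 1 µg/mL mouse or rat). Cells loaded with Fluo4-AM for 90 min at room temperature, washed, then test agent added in HBSS/20 mM HEPES/2.5 mM probenecid/0.1% BSA. Agonist added 10 min later at EC80: human cinnamaldehyde 30 µM, AITC 2.5 µM, dibenzoxazepine-carboxamide 5 nM; rat and mouse cinnamaldehyde 40 µM. FLIPR calcium flux; mean of triplicates fitted to sigmoidal dose-response curves.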

[2] = target: Transient receptor potential cation channel subfamily A member 1 (Mus musculus, UniProt Q8BLA8); assay: (§2) Antagonist activity at mouse TRPA1 expressed in CHO-TREX cells assessed as inhibition of cinnamaldehyde-induced calcium flux incubated 10 mins prior to cinnamaldehyde addition by FLIPR assay relative to control; assay type: cell-based; summary of the method: as §1
[3] = target: Transient receptor potential cation channel subfamily A member 1 (Mus musculus) (UniProt Q8BLA8); assay: as §2; assay type: cell-based; set-up: concentration or dose not given beside the values; summary of the method: as §1
[4] = tested on: CHO-K1; assay: Selectivity ratio of IC50 for human TRPM8 expressed in CHOK1 cells to IC50 for human TRPA1 expressed in CHO-TREX cells; assay type: cell-based
Summary of the method: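 FLIPR calcium-flux antagonist assays with Fluo4-AM loading (90 min, room temperature) in HBSS/20 mM HEPES/2.5 mM probenecid/0.1% BSA. Compound added 10 min before agonist at EC80: 40 µM menthol for CHO-K1 hTRPM8; for tetracycline-induced (0.5 µg/mL) CHO-TREX hTRPA1, 30 µM cinnamaldehyde, 2.5 µM AITC or 5 nM dibenzoxazepine carboxamide. Response is maximum minus minimum. IC50s come from sigmoidal fits of triplicate means.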

[5] = tested on: Mus musculus; assay: Reversal of mustard oil-induced allodynia in C57Bl6 mouse at 10 mg/kg, po administered 48 hrs post mustard oil challenge measured after 1 hr; assay type: functional, organism-based; set-up: dose 10 mg/kg
Summary of the method: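 Male C57Bl6 mice (20-25 g) under isoflurane received intracolonic mustard oil (0.25% in 70% ethanol). Oral vehicle or 3, 10 or 30 mg/kg given 48 h later. Abdominal von Frey filaments (0.02–15 g, ascending, up to 6 s) applied 1 h after dosing; the lowest force giving retraction, jumping, licking or scratching was taken as the threshold.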

[6] = Clearance in Balb/C mouse at 5 mg/kg, iv; assay type: ADME, organism-based; set-up: dose 5 mg/kg, route intravenous; details: in vivo
Summary of the method: (§3)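 Balb/C mice given 5 mg/kg i.v. at 2.5 mg/mL in 10% EtOH/30% PEG300/60% solutol.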

[7] = tested on: CHO-K1; assay: Selectivity ratio of IC50 for human TRPV3 expressed in CHOK1 cells to IC50 for human TRPA1 expressed in CHO-TREX cells; assay type: cell-based
Summary of the method: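 Calcium influx was measured by FLIPR in Fluo4-AM-loaded cells: hTRPV3 CHO-K1 challenged with 40 µM 2-APB, and hTRPA1 CHO-TREX (0.5 µg/mL tetracycline) challenged with 30 µM cinnamaldehyde, 2.5 µM AITC or 5 nM dibenzoxazepine carboxamide, all at EC80. Compounds were added 10 min ahead of agonist in HEPES-buffered HBSS with probenecid. Sigmoidal curves were fitted to triplicate means.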

[8] = Half life in Balb/C mouse at 5 mg/kg, iv; assay type: ADME, organism-based; set-up: dose 5 mg/kg, route intravenous; details: in vivo; summary of the method: as §3
[9] = target: Transient receptor potential cation channel subfamily A member 1 (Rattus norvegicus) (UniProt Q6RI86); assay: (§4) Antagonist activity at rat TRPA1 expressed in CHO-TREX cells assessed as inhibition of cinnamaldehyde-induced calcium flux incubated 10 mins prior to cinnamaldehyde addition by FLIPR assay relative to control; assay type: cell-based; set-up: concentration or dose not given beside the values; summary of the method: as §1
[10] = target: Transient receptor potential cation channel subfamily A member 1 (Rattus norvegicus, UniProt Q6RI86); assay: as §4; assay type: cell-based; summary of the method: as §1
[11] = tested on: Mus musculus; assay: Reduction in sensitivity to cold surface in po dosed naive mouse assessed as latency to respond with behavioral queues measured after 40 mins; assay type: functional, organism-based
Summary of the method: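 Naive mice (n = 7 per group) gavaged with vehicle (0.5% methylcellulose/0.5% Tween80), 10 or 100 mg/kg. After 40 min acclimation at room temperature, each mouse was placed on a −5 °C Peltier cold plate for up to 2 min. Latency to first jump, brisk hindpaw lift or flick/lick was recorded.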

[12] = Cmax in Balb/C mouse at 20 mg/kg, po; assay type: ADME, organism-based; set-up: dose 20 mg/kg, route oral; details: in vivo
Summary of the method: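 Balb/C mice dosed by oral gavage at 20 mg/kg as a suspension in 0.5% methylcellulose/0.5% Tween80.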

Chain of Transient receptor potential cation channel subfamily A member 1 (Homo sapiens, UniProt O75762) (O75762 whole entry): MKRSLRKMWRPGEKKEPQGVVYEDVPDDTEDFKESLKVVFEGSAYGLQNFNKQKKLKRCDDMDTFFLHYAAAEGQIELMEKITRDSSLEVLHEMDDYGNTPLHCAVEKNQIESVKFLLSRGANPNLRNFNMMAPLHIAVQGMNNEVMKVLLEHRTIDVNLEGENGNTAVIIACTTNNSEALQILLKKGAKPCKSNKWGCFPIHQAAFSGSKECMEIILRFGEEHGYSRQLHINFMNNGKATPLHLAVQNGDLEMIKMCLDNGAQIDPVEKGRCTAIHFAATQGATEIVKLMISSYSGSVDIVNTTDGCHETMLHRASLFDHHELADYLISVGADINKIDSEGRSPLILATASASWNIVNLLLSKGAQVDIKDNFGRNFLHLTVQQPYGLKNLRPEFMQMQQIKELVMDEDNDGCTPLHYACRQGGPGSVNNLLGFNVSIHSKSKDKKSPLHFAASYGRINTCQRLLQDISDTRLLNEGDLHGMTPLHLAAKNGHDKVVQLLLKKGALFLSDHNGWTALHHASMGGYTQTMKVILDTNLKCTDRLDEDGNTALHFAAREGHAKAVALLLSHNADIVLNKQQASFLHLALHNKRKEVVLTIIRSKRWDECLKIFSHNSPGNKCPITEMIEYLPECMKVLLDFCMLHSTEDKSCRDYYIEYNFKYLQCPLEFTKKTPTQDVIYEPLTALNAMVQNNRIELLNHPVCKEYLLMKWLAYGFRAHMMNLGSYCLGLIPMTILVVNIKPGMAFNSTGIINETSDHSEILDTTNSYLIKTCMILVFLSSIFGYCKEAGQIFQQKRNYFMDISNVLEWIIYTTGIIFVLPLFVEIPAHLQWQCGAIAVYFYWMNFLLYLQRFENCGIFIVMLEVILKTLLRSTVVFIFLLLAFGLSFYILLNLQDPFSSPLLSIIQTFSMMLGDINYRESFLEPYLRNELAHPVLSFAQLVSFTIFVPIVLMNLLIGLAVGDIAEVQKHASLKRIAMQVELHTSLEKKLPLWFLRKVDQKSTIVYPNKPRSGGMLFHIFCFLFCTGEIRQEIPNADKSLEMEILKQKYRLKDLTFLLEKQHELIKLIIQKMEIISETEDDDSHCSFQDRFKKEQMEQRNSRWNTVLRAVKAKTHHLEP
Chain of Transient receptor potential cation channel subfamily A member 1 (Rattus norvegicus, UniProt Q6RI86) (Q6RI86 whole entry): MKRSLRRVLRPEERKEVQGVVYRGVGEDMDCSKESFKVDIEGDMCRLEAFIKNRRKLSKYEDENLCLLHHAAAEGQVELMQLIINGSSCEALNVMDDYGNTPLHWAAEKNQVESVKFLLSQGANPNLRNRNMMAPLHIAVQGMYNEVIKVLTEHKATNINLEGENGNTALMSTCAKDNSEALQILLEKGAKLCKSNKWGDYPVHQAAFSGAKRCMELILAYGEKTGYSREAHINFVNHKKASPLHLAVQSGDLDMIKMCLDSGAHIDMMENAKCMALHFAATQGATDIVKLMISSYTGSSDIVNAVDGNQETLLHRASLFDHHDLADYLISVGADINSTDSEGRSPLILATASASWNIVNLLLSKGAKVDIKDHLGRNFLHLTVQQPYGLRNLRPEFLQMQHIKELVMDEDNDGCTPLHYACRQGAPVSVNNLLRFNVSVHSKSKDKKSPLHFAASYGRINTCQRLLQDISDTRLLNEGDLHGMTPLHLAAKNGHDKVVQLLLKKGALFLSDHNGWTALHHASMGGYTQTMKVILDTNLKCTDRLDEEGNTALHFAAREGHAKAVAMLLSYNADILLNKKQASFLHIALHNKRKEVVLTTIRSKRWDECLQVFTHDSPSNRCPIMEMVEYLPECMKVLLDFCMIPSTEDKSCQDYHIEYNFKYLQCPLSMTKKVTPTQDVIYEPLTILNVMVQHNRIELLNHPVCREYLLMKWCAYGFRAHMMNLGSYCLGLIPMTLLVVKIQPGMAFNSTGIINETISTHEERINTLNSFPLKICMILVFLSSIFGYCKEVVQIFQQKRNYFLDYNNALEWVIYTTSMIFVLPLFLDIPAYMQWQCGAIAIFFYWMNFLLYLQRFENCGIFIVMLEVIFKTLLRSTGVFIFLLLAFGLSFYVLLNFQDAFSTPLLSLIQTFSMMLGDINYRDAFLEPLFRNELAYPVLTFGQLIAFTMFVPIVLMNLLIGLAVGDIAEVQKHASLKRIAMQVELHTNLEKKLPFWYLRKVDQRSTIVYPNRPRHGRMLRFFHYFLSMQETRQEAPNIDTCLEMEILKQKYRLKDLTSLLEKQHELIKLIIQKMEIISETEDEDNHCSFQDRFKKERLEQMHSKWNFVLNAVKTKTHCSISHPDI
Chain of Transient receptor potential cation channel subfamily A member 1 (Rattus norvegicus) (Q6RI86 whole entry): as above
Chain of Transient receptor potential cation channel subfamily A member 1 (Mus musculus) (Q8BLA8 whole entry): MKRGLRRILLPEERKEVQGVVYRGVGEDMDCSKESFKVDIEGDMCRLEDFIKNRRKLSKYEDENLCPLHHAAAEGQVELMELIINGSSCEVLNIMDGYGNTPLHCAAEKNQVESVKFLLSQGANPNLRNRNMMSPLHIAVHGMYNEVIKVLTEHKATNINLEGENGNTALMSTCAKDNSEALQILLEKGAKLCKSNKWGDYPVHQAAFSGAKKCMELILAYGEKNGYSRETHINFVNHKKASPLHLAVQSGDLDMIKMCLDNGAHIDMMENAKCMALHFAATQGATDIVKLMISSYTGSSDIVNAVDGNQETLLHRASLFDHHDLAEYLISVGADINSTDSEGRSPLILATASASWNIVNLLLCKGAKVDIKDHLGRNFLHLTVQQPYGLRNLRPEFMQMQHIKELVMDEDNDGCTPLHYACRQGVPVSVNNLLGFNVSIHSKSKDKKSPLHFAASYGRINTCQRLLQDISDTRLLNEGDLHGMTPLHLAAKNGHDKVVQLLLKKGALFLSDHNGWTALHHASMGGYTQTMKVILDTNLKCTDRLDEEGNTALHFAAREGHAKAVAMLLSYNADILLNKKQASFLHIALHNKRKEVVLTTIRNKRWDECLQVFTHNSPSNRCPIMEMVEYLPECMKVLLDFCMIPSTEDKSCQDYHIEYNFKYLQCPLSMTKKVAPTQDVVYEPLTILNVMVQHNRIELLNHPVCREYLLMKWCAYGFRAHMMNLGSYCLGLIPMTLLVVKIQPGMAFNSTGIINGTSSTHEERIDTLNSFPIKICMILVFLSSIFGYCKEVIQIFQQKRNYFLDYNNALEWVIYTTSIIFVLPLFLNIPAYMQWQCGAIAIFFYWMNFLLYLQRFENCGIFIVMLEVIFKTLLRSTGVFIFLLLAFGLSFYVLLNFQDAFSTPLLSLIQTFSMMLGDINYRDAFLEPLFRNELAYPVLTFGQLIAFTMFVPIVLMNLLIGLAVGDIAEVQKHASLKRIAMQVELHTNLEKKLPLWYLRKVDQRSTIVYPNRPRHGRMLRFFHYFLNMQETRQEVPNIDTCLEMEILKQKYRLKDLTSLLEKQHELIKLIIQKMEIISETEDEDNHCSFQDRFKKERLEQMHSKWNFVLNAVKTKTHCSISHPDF
Chain of Transient receptor potential cation channel subfamily A member 1 (Mus musculus, UniProt Q8BLA8) (Q8BLA8 whole entry): as above

- IC50 [1]: 0.015 µM
- inhibition [1]: 99%
- IC50 [2]: 0.053 µM
- inhibition [3]: 100%
- clearance [6]: 39.3 mL/min/kg
- half-life [8]: 3.64 h
- inhibition [9]: 99%
- IC50 [10]: 0.089 µM
- Cmax [12]: 1270 nM
SMILES: Cc1cc2[nH]ncc2cc1-c1ccccc1C(F)(F)F
- Ratio IC50 [4]: > 100
- Activity [5]: Active
- Ratio IC50 [7]: > 100
- Activity [11]: Dose-dependent effect

From ChEMBL document CHEMBL3297713, “Discovery, optimization, and biological evaluation of 5-(2-(trifluoromethyl)phenyl)indazoles as a novel class of transient receptor potential A1 (TRPA1) antagonists” (J Med Chem, 2014)
